Experimental findings from ChEMBL document CHEMBL1152543, “Novel semisynthetic derivatives of betulin and betulinic acid with cytotoxic activity” (Bioorg Med Chem, 2009) are described below.

Common to all, as to format: functional, cell-based
Assay [1] deals with HeLa. Nature of the assay: Cytotoxicity against human HeLa cells after 72 hrs by MTT assay. The method in brief: (§1)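 MTT dose–response: exponentially growing HeLa (1×10^3 cells/well) or HepG2 (8×10^3 cells/well, DMEM + 10% FBS, 1 mM pyruvate) seeded, left 24 h, then given a compound range in DMSO (final <0.1%) for 72 h. MTT 0.5 mg/ml for 1 h, formazan dissolved in DMSO, read at 550 nm. IC50 vs untreated by non-linear regression, mean ± SD of at least three experiments.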
For orientation: Tetrazolium assays rely on reduction of a dye to a coloured formazan, in cell work by metabolically active cells.

Assay [2] deals with Jurkat. Nature of the assay: Cytotoxicity against human Jurkat cells after 72 hrs by XTT assay. A digest of the protocol: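 Jurkat cells (RPMI 1640, 10% FBS, 2 mM glutamine) in exponential growth plated at 5.5×10^3 cells/well and treated in triplicate with a concentration range or DMSO vehicle for 72 h. XTT labeling mix added, 4 h, absorbance at 450 nm. IC50 vs untreated by non-linear regression; mean ± SD of ≥3 experiments.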

In assay [3] the test system is HepG2. Kind of assay: Cytotoxicity against human HepG2 cells after 72 hrs by MTT assay. To be noted: HepG2, 72 h. A digest of the protocol:
as §1

The test system of another assay is MIA PaCa-2. Nature of the assay: Cytotoxicity against human MIAPaCa2 cells at 20 uM after 72 hrs by MTT assay. The method in brief:
(§2)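 Single-concentration screen: compound at 20 μM applied to cells plated at 1×10^3–30×10^3 cells/well (density set by cell type), 72 h at 37 °C, 5% CO2. Viability read by MTT, triplicate wells, experiment repeated three times; result given as % proliferation versus control.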

In the next assay the test system is SH-SY5Y. Kind of assay: Cytotoxicity against human SH-SY5Y cells at 20 uM after 72 hrs by XTT assay. A digest of the protocol: (§3)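 XTT screen at a single concentration: cells seeded at 1×10^3–30×10^3 cells/well depending on cell type, exposed to 20 μM for 72 h at 37 °C, 5% CO2, then read by XTT. Triplicate wells, three independent repeats; output is % proliferation relative to control.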

In assay [4] the test system is Jurkat. Nature of the assay: Cytotoxicity against human Jurkat cells at 20 uM after 72 hrs by XTT assay. A digest of the protocol: as §3
The subject of another assay is MCF7. Kind of assay: Cytotoxicity against human MCF7 cells at 20 uM after 72 hrs by MTT assay. The method in brief:
as §2

The test system of assay [5] is HeLa. Nature of the assay: Cytotoxicity against human HeLa cells at 20 uM after 72 hrs by MTT assay. The method in brief:
as §2

The test system of another assay is A-375. Nature of the assay: Cytotoxicity against human A375 cells at 20 uM after 72 hrs by MTT assay. The method in brief:
as §2

For assay [6], the system named is HepG2. Nature of the assay: Cytotoxicity against human HepG2 cells at 20 uM after 72 hrs by MTT assay. A digest of the protocol:
as §2

The subject of a further assay is HT-29. Kind of assay: Cytotoxicity against human HT-29 cells at 20 uM after 72 hrs by MTT assay. The method in brief:
as §2

pIC50: −log10 of the molar value. Calls of active or inactive are those of the source. The calls are words filed in the database; no cut-off is given here.

Turning to `C=C(C)[C@@H]1CC[C@]2(CO)CC[C@]3(C)[C@H](CC[C@@H]4[C@@]5(C)CC[C@H](OC(=O)n6ccnc6)C(C)(C)[C@@H]5CC[C@]43C)[C@@H]12`, the negative-log IC50 (pIC50) in the assay with HeLa [1] is 5.52; in the assay with Jurkat [2] it was 4.95; in the assay with HepG2 [3], 5.70.

In the case of `C=C(C)[C@@H]1CC[C@]2(C(=O)n3ccnc3)CC[C@]3(C)[C@H](CC[C@@H]4[C@@]5(C)CCC(=O)C(C)(C)[C@@H]5CC[C@]43C)[C@@H]12`, the negative logarithm of the IC50 (pIC50) in the assay on HeLa [1] is 5.70; with Jurkat [2] it was 5.85; in the assay with HepG2 [3] it was 6.10.

On to `C=C(C)[C@@H]1CC[C@]2(C(=O)n3ccnc3)CC[C@]3(C)[C@H](CC[C@@H]4[C@@]5(C)C=C(O)C(=O)C(C)(C)[C@@H]5CC[C@]43C)[C@@H]12`, for which the negative-log IC50 (pIC50) in the assay with HeLa [1] was 5.34; in the assay on Jurkat [2], 5.15; in the assay on HepG2 [3], 5.19. For the same compound, the result in the assay with MIA PaCa-2, in the assay on SH-SY5Y, with Jurkat [4], in the assay with MCF7, in the assay on HeLa [5] and with A-375 was Active. Further, the outcome in the assay with HepG2 [6] and with HT-29 was Active.

Turning to `C=C(C)[C@@H]1CC[C@]2(COC(C)=O)CC[C@]3(C)[C@H](CC[C@@H]4[C@@]5(C)CC[C@H](OC(=O)n6ccnc6)C(C)(C)[C@@H]5CC[C@]43C)[C@@H]12`, the negative logarithm of the IC50 (pIC50) in the assay with HeLa [1], in the assay on Jurkat [2] and in the assay with HepG2 [3] was less than 4.52 in each case.

For `C=C(C)[C@@H]1CC[C@]2(C(=O)O)CC[C@]3(C)[C@H](CC[C@@H]4[C@@]5(C)CC[C@H](O)C(C)(C)[C@@H]5CC[C@]43C)[C@@H]12` [BETULINIC ACID], the negative logarithm of the IC50 (pIC50) in the assay on HeLa [1] was 4.59; in the assay with Jurkat [2] it was 4.57; in the assay on HepG2 [3] it was 4.44. The outcome in the assay on MIA PaCa-2, in the assay with SH-SY5Y, with Jurkat [4], in the assay on MCF7, in the assay on HeLa [5] and in the assay on A-375 was Active. Besides, the outcome in the assay with HepG2 [6] and with HT-29 was Active.

`C=C(C)[C@@H]1CC[C@]2(C(=O)n3ccnc3)CC[C@]3(C)[C@H](CC[C@@H]4[C@@]5(C)C=C(OC(=O)n6ccnc6)C(=O)C(C)(C)[C@@H]5CC[C@]43C)[C@@H]12`: the pIC50 in the assay on HeLa [1] was 5.41; in the assay on Jurkat [2], 5.09; in the assay on HepG2 [3], 5.40.

For the compound `C=C(C)[C@@H]1CC[C@]2(C(=O)O)CC[C@]3(C)[C@H](CC[C@@H]4[C@@]5(C)CC[C@H](OC(=O)n6ccnc6)C(C)(C)[C@@H]5CC[C@]43C)[C@@H]12`, the pIC50 is 5.29 in the assay on HeLa [1], 5.28 in the assay with Jurkat [2] and 5.21 with HepG2 [3]. In addition, the result in the assay on MIA PaCa-2, in the assay with SH-SY5Y, in the assay on Jurkat [4], with MCF7, in the assay with HeLa [5] and in the assay with A-375 was Active. In addition, the result in the assay with HepG2 [6] and in the assay with HT-29 was Active.

In the case of `C=C(C)[C@@H]1CC[C@]2(C(=O)n3ccnc3)CC[C@]3(C)[C@H](CC[C@@H]4[C@@]5(C)CC[C@H](OC(=O)n6ccnc6)C(C)(C)[C@@H]5CC[C@]43C)[C@@H]12`, the results for the pIC50 with HeLa [1], with Jurkat [2] and with HepG2 [3] were 5.09, 5.22 and 5.54, respectively.

On to `C=C(COC)[C@@H]1CC[C@]2(COC(=O)n3ccnc3)CC[C@]3(C)[C@H](CC[C@@H]4[C@@]5(C)CC[C@H](OC(=O)n6ccnc6)C(C)(C)[C@@H]5CC[C@]43C)[C@@H]12`, for which the pIC50 is less than 4.52 in the assay with HeLa [1], 4.79 in the assay on Jurkat [2] and 4.71 in the assay on HepG2 [3].

With `C=C(C)[C@@H]1CC[C@]2(COC(=O)n3ccnc3)CC[C@]3(C)[C@H](CC[C@@H]4[C@@]5(C)CC[C@H](OC(=O)n6ccnc6)C(C)(C)[C@@H]5CC[C@]43C)[C@@H]12`, the negative logarithm of the IC50 (pIC50) with HeLa [1], in the assay with Jurkat [2] and in the assay with HepG2 [3] was less than 4.52 in each case.

As to `C[C@@H](C=O)[C@@H]1CC[C@]2(COC(=O)n3ccnc3)CC[C@]3(C)[C@H](CC[C@@H]4[C@@]5(C)CC[C@H](O)C(C)(C)[C@@H]5CC[C@]43C)[C@@H]12`, the values for the negative-log IC50 (pIC50) in the assay with HeLa [1], in the assay on Jurkat [2] and with HepG2 [3] were 4.95, 4.86 and 4.94, respectively. The result in the assay with MIA PaCa-2, in the assay on SH-SY5Y, in the assay with Jurkat [4], in the assay on MCF7, with HeLa [5] and in the assay on A-375 was Active. Moreover, the outcome in the assay with HepG2 [6] and with HT-29 was Active.

On to `C=C(C)[C@@H]1CC[C@]2(COC(=O)n3ccnc3)CC[C@]3(C)[C@H](CC[C@@H]4[C@@]5(C)CC[C@H](OC(C)=O)C(C)(C)[C@@H]5CC[C@]43C)[C@@H]12`, for which the pIC50 in the assay on HeLa [1], in the assay on Jurkat [2] and with HepG2 [3] was less than 4.52 in each case.

Turning to `C=C(COC)[C@@H]1CC[C@]2(COC(=O)n3ccnc3)CC[C@]3(C)[C@H](CC[C@@H]4[C@@]5(C)CC[C@H](O)C(C)(C)[C@@H]5CC[C@]43C)[C@@H]12`, the negative-log IC50 (pIC50) is 5.01 in the assay with HeLa [1], 4.91 in the assay on Jurkat [2] and 5.08 in the assay on HepG2 [3]. Besides, the result in the assay with MIA PaCa-2, in the assay on SH-SY5Y, with Jurkat [4], in the assay with MCF7, in the assay on HeLa [5] and in the assay on A-375 was Active. In addition, the outcome in the assay with HepG2 [6] and in the assay on HT-29 was Active.

Consider `C=C(C)[C@@H]1CC[C@]2(C(=O)OC)CC[C@]3(C)[C@H](CC[C@@H]4[C@@]5(C)CC[C@H](OC(=O)n6ccnc6)C(C)(C)[C@@H]5CC[C@]43C)[C@@H]12`, for which the pIC50 in the assay on HeLa [1] is 5.09; in the assay with Jurkat [2], 5.00; with HepG2 [3] it was 5.37.

As for `C=C(C)[C@@H]1CC[C@]2(C(=O)n3ccnc3)CC[C@]3(C)[C@H](CC[C@@H]4[C@@]5(C)C=CC(=O)C(C)(C)[C@@H]5CC[C@]43C)[C@@H]12`, the figures for the pIC50 in the assay with HeLa [1], with Jurkat [2] and in the assay with HepG2 [3] were 5.52, 5.64 and 5.77, respectively.

In the case of `C[C@@H](C=O)[C@@H]1CC[C@]2(COC(=O)n3ccnc3)CC[C@]3(C)[C@H](CC[C@@H]4[C@@]5(C)CC[C@H](OC(=O)n6ccnc6)C(C)(C)[C@@H]5CC[C@]43C)[C@@H]12`, the pIC50 is 4.72 with HeLa [1], 4.69 in the assay with Jurkat [2] and 4.58 with HepG2 [3].

As for `C=C(C)[C@@H]1CC[C@]2(COC(=O)n3ccnc3)CC[C@]3(C)[C@H](CC[C@@H]4[C@@]5(C)CC[C@H](O)C(C)(C)[C@@H]5CC[C@]43C)[C@@H]12`, the negative-log IC50 (pIC50) was 5.12 in the assay on HeLa [1], 4.79 in the assay on Jurkat [2] and 5.38 with HepG2 [3]. Also, the result with MIA PaCa-2, in the assay on SH-SY5Y, with Jurkat [4], in the assay with MCF7, in the assay with HeLa [5] and in the assay with A-375 was Active. In addition, the outcome in the assay on HepG2 [6] and with HT-29 was Active.

By pIC50 is commonly meant the IC50 on a negative log10 scale, so that one unit is a factor of ten. Low readings indicate a large IC50, high ones a small IC50.
